Calls of active or inactive are those of the source. No cut-off for these calls is given here.

The target in assay [1] is T1, C-type lectin domain family 7 member A (Mus musculus) (UniProt Q6QLQ4).
T1 sequence (whole entry): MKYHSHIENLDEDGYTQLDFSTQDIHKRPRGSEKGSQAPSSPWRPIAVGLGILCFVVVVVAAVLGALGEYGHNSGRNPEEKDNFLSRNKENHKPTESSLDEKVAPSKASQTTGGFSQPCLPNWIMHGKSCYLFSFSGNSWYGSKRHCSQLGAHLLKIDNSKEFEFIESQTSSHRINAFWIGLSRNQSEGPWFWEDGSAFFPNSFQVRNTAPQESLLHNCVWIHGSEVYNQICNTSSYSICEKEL
The assay is described as follows: Inhibition of mouse N-terminal hexahistidine-tagged C-type lectin domain of Dectin-1 expressed in Escherichia coli BL21 (DE3) binding to solid-supported schizophyllan pretreated for 30 mins prior SPG addition measured after 1 hr by competitive ELISA relative to SPG.

Assay [2] deals with T2, C-type lectin domain family 7 member A (Homo sapiens) (UniProt Q9BXN2).
T2 sequence (whole entry): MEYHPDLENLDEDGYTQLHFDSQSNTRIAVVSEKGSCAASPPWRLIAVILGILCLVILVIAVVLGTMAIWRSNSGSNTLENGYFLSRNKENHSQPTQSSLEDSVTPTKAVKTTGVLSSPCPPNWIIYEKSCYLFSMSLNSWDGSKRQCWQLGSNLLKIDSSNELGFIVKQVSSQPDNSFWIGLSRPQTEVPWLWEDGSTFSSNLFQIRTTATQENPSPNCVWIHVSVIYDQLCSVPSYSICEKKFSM
The assay can be described thus: Agonist activity at Dectin-1 expressed in human 293T cells assessed as LPS-mediated NF-kappaB activation after 6 hrs by dual luciferase reporter gene assay. It counts as functional, cell-based. A digest of the protocol: (§1)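 293T cells were plated at 1 × 10⁴ cells/well in DMEM with 10% FBS for 20 h at 37 °C, 5% CO₂. They were then lipofected for 18 h. Dectin-1 wells received Dectin-1A, CARD9 and Bcl10 plasmids; TLR4 wells received TLR4 and MD-2 plasmids. Both received NF-κB-RE firefly and TK-Renilla reporters. Cells were stimulated 6 h with oligosaccharides, SPG, or oligosaccharides plus LPS. Read-out was the firefly/Renilla dual-luciferase ratio.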
A general note: A reporter such as luciferase makes a cellular process visible.

Assay [3] addresses Toll-like receptor 4 (Homo sapiens) (UniProt O00206). The assay can be described thus: Agonist activity at TLR4 expressed in human 293T cells assessed as LPS-mediated NF-kappaB activation after 6 hrs by dual luciferase reporter gene assay. It counts as functional, cell-based. A digest of the protocol: as §1
Assay [4] deals with T1, C-type lectin domain family 7 member A (Mus musculus). The assay is described as follows: Binding affinity to mouse N-terminal hexahistidine-tagged C-type lectin domain of Dectin-1 expressed in Escherichia coli BL21 (DE3) by measuring saturation transfer difference amplification factor. A digest of the protocol: (§2)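 Protein was mouse Dectin-1 CTLD (Gly113–Leu244) with an N-terminal His6 tag and thrombin site, expressed in E. coli BL21(DE3)codonplus in LB. Expression was induced 6 h at 37 °C. Inclusion bodies were solubilized in 8 M urea, 50 mM Tris-HCl pH 8.0, 50 mM NaCl. Protein was refolded 16 h at 4 °C by dilution into 200 mM Tris-HCl pH 8.0, 0.4 M L-arginine, 5.0 mM GSH, 0.5 mM GSSG, then purified. Ligand was titrated at 0–25 molar equivalents with ¹H NMR monitoring.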

Assay [5] shares this target. The assay can be described thus: Binding affinity to mouse N-terminal hexahistidine-tagged C-type lectin domain of Dectin-1 expressed in Escherichia coli BL21 (DE3) by STD-NMR analysis. A digest of the protocol: as §2

Toll-like receptor 4 (Homo sapiens), sequence (O00206 whole entry, the tested form may be a part): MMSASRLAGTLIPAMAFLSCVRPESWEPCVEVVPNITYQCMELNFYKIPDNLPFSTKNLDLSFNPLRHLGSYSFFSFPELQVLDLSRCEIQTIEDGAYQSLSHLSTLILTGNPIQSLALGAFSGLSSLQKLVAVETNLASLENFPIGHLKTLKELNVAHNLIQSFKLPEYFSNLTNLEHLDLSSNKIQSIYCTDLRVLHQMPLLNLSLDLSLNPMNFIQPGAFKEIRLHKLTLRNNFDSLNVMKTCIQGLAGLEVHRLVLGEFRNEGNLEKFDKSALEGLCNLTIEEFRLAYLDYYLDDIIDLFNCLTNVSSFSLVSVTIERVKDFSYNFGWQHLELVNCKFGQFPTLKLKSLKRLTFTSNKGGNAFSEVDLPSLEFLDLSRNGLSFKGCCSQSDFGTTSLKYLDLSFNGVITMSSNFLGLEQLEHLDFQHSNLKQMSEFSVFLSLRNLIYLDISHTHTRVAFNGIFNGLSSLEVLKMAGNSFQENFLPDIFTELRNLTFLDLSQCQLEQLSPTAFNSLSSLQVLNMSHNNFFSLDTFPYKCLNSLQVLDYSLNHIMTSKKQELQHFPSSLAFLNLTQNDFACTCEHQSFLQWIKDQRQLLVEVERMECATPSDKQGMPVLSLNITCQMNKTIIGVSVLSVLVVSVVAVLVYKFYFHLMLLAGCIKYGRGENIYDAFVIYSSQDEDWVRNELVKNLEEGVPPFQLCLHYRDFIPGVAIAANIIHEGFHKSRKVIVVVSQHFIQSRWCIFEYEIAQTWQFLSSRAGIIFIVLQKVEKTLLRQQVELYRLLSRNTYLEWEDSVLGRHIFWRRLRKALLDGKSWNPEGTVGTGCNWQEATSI

As for `NCCCCCCO[C@@H]1O[C@H](CO)[C@@H](O)[C@H](O[C@@H]2O[C@H](CO)[C@@H](O)[C@H](O[C@@H]3O[C@H](CO)[C@@H](O)[C@H](O[C@@H]4O[C@H](CO)[C@@H](O)[C@H](O[C@@H]5O[C@H](CO)[C@@H](O)[C@H](O[C@@H]6O[C@H](CO)[C@@H](O)[C@H](O[C@@H]7O[C@H](CO)[C@@H](O)[C@H](O[C@@H]8O[C@H](CO)[C@@H](O)[C@H](O[C@@H]9O[C@H](CO)[C@@H](O)[C@H](O[C@@H]%10O[C@H](CO)[C@@H](O)[C@H](O[C@@H]%11O[C@H](CO)[C@@H](O)[C@H](O[C@@H]%12O[C@H](CO)[C@@H](O)[C@H](O[C@@H]%13O[C@H](CO)[C@@H](O)[C@H](O[C@@H]%14O[C@H](CO[C@@H]%15O[C@H](CO)[C@@H](O)[C@H](O)[C@H]%15O)[C@@H](O)[C@H](O[C@@H]%15O[C@H](CO)[C@@H](O)[C@H](O[C@@H]%16O[C@H](CO)[C@@H](O)[C@H](O)[C@H]%16O)[C@H]%15O)[C@H]%14O)[C@H]%13O)[C@H]%12O)[C@H]%11O)[C@H]%10O)[C@H]9O)[C@H]8O)[C@H]7O)[C@H]6O)[C@H]5O)[C@H]4O)[C@H]3O)[C@H]2O)[C@H]1O`, the fold change (FC) in assay [1] stood at 10. In addition, in assay [2], the result was Active.

As to `NCCCCCCO[C@@H]1O[C@H](CO)[C@@H](O)[C@H](O[C@@H]2O[C@H](CO)[C@@H](O)[C@H](O[C@@H]3O[C@H](CO)[C@@H](O)[C@H](O[C@@H]4O[C@H](CO)[C@@H](O)[C@H](O[C@@H]5O[C@H](CO)[C@@H](O)[C@H](O[C@@H]6O[C@H](CO)[C@@H](O)[C@H](O[C@@H]7O[C@H](CO)[C@@H](O)[C@H](O[C@@H]8O[C@H](CO)[C@@H](O)[C@H](O[C@@H]9O[C@H](CO)[C@@H](O)[C@H](O[C@@H]%10O[C@H](CO[C@@H]%11O[C@H](CO)[C@@H](O)[C@H](O)[C@H]%11O)[C@@H](O)[C@H](O[C@@H]%11O[C@H](CO)[C@@H](O)[C@H](O[C@@H]%12O[C@H](CO)[C@@H](O)[C@H](O)[C@H]%12O)[C@H]%11O)[C@H]%10O)[C@H]9O)[C@H]8O)[C@H]7O)[C@H]6O)[C@H]5O)[C@H]4O)[C@H]3O)[C@H]2O)[C@H]1O`, the result in assay [1] and in assay [2] was inactive.

With `NCCCCCCO[C@@H]1O[C@H](CO)[C@@H](O)[C@H](O[C@@H]2O[C@H](CO)[C@@H](O)[C@H](O[C@@H]3O[C@H](CO)[C@@H](O)[C@H](O[C@@H]4O[C@H](CO)[C@@H](O)[C@H](O[C@@H]5O[C@H](CO)[C@@H](O)[C@H](O[C@@H]6O[C@H](CO[C@@H]7O[C@H](CO)[C@@H](O)[C@H](O)[C@H]7O)[C@@H](O)[C@H](O[C@@H]7O[C@H](CO)[C@@H](O)[C@H](O[C@@H]8O[C@H](CO)[C@@H](O)[C@H](O)[C@H]8O)[C@H]7O)[C@H]6O)[C@H]5O)[C@H]4O)[C@H]3O)[C@H]2O)[C@H]1O`, the result in assay [1] and in assay [2] was inactive.

For `NCCCCCCO[C@@H]1O[C@H](CO)[C@@H](O)[C@H](O[C@@H]2O[C@H](CO)[C@@H](O)[C@H](O[C@@H]3O[C@H](CO)[C@@H](O)[C@H](O[C@@H]4O[C@H](CO)[C@@H](O)[C@H](O[C@@H]5O[C@H](CO)[C@@H](O)[C@H](O[C@@H]6O[C@H](CO)[C@@H](O)[C@H](O[C@@H]7O[C@H](CO)[C@@H](O)[C@H](O[C@@H]8O[C@H](CO)[C@@H](O)[C@H](O[C@@H]9O[C@H](CO)[C@@H](O)[C@H](O[C@@H]%10O[C@H](CO)[C@@H](O)[C@H](O[C@@H]%11O[C@H](CO)[C@@H](O)[C@H](O[C@@H]%12O[C@H](CO)[C@@H](O)[C@H](O)[C@H]%12O)[C@H]%11O)[C@H]%10O)[C@H]9O)[C@H]8O)[C@H]7O)[C@H]6O)[C@H]5O)[C@H]4O)[C@H]3O)[C@H]2O)[C@H]1O`, the result in assay [1], in assay [2] and in assay [3] was inactive.

As to `NCCCCCCO[C@@H]1O[C@H](CO)[C@@H](O)[C@H](O[C@@H]2O[C@H](CO)[C@@H](O)[C@H](O[C@@H]3O[C@H](CO)[C@@H](O)[C@H](O[C@@H]4O[C@H](CO)[C@@H](O)[C@H](O[C@@H]5O[C@H](CO)[C@@H](O)[C@H](O[C@@H]6O[C@H](CO)[C@@H](O)[C@H](O[C@@H]7O[C@H](CO)[C@@H](O)[C@H](O[C@@H]8O[C@H](CO)[C@@H](O)[C@H](O)[C@H]8O)[C@H]7O)[C@H]6O)[C@H]5O)[C@H]4O)[C@H]3O)[C@H]2O)[C@H]1O`, the outcome in assay [1], in assay [2] and in assay [3] was inactive.

Consider `NCCCCCCO[C@@H]1O[C@H](CO)[C@@H](O)[C@H](O[C@@H]2O[C@H](CO)[C@@H](O)[C@H](O[C@@H]3O[C@H](CO)[C@@H](O)[C@H](O[C@@H]4O[C@H](CO)[C@@H](O)[C@H](O[C@@H]5O[C@H](CO)[C@@H](O)[C@H](O[C@@H]6O[C@H](CO)[C@@H](O)[C@H](O[C@@H]7O[C@H](CO)[C@@H](O)[C@H](O[C@@H]8O[C@H](CO)[C@@H](O)[C@H](O[C@@H]9O[C@H](CO)[C@@H](O)[C@H](O[C@@H]%10O[C@H](CO)[C@@H](O)[C@H](O[C@@H]%11O[C@H](CO)[C@@H](O)[C@H](O[C@@H]%12O[C@H](CO)[C@@H](O)[C@H](O[C@@H]%13O[C@H](CO)[C@@H](O)[C@H](O[C@@H]%14O[C@H](CO)[C@@H](O)[C@H](O[C@@H]%15O[C@H](CO)[C@@H](O)[C@H](O[C@@H]%16O[C@H](CO)[C@@H](O)[C@H](O)[C@H]%16O)[C@H]%15O)[C@H]%14O)[C@H]%13O)[C@H]%12O)[C@H]%11O)[C@H]%10O)[C@H]9O)[C@H]8O)[C@H]7O)[C@H]6O)[C@H]5O)[C@H]4O)[C@H]3O)[C@H]2O)[C@H]1O`, for which the fold change (FC) in assay [1] came out at 10. For the same molecule, the result in assay [4], in assay [2] and in assay [5] was Active. In addition, in assay [3], the result was inactive.

Values taken from ChEMBL document CHEMBL2034828, “Synthesis of β(1,3) oligoglucans exhibiting a Dectin-1 binding affinity and their biological evaluation” (Bioorg Med Chem, 2012).
